From ChEMBL document CHEMBL1128232, “Synthesis of novel thiol-containing citric acid analogues. Kinetic evaluation of these and other potential active-site-directed and mechanism-based inhibitors of ATP citrate lyase” (J Med Chem, 1995)

Assays:
[1] = biological target: T1, ATP-citrate synthase (Rattus norvegicus, UniProt P16638); experiment: Reversible binding potential for rat ATP-Citrate Lyase as carbon-carbon bond cleavage activity in citrate substrate
T1 sequence (P16638 whole entry): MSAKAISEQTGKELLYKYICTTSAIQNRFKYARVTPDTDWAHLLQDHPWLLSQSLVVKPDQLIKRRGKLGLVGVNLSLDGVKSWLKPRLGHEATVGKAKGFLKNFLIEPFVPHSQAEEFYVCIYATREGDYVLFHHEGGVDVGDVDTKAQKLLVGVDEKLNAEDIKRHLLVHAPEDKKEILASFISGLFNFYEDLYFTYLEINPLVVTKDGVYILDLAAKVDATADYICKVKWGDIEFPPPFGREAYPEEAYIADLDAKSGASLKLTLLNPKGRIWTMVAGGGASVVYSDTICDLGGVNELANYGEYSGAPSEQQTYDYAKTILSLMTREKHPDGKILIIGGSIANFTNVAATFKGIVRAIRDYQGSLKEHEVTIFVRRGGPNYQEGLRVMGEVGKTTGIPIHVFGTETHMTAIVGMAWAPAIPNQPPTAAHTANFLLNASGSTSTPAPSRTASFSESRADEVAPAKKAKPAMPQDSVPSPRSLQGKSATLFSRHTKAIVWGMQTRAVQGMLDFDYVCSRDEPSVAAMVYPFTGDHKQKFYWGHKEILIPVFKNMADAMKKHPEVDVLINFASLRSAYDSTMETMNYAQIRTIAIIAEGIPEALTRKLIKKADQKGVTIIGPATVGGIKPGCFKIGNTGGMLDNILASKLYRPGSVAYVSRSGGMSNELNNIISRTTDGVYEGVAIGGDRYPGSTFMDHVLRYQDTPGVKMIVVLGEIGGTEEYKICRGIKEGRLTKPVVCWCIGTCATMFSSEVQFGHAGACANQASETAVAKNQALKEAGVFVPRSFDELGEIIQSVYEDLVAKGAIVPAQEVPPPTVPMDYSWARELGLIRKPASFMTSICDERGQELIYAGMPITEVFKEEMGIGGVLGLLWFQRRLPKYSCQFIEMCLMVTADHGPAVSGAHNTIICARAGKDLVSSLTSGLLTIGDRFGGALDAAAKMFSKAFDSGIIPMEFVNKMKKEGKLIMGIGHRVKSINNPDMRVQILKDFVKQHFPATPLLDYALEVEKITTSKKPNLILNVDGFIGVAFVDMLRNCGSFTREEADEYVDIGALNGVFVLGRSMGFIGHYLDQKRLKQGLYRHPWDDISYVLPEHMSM
How it was run: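 Purified rat liver enzyme; carbon–carbon cleavage activity measured at 1.0 mM citrate (equal to Km). Ki derived by fitting rate data to the competitive inhibition equation, which reduces under these conditions to V = Vmax/(2 + [I]/Ki).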

[2] = biological target: T1, ATP-citrate synthase; experiment: Irreversible inactivation of rat ATP-Citrate Lyase; nd=not detectable
How it was run: (§1)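 Rat liver ATP citrate lyase (purified) incubated with 2 mM inhibitor at 25 °C in Tris-HCl pH 8.0; aliquots withdrawn over 48 h and placed directly into assay cocktail with saturating substrate. Remaining activity read as carbon–carbon cleavage of citrate to detect time-dependent inactivation.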

[3] = biological target: T1, ATP-citrate synthase; experiment: Irreversible inactivation was evaluated against rat ATP-Citrate Lyase; nd= Time dependent inactivation was not detectable above thermal decay rate of 5.0 x10E-3 1/h at 2 mM inhibitor at […]; not detectable; how it was run: as §1

SMILES | Ki [1] [µM] | Ki [2] | Ki [3]
O=C(O)/C=C(\CC(=O)O)C(=O)O [ACONITIC ACID] | > 1000 | Not detectable | –
C=C(CC(=O)O)C(=O)O [ITACONATE] | > 1000 | Not detectable | –
O=C(O)C[C@@](O)(C(=O)O)[C@H](O)C(=O)O | 0.15 | – | Not detectable
O=C(O)C[C@@](O)(C(=O)O)[C@@H](S)C(=O)O | 150 | Not detectable | –
CSSC(CC(=O)O)(CC(=O)O)C(=O)O | 480 | Not detectable | –
O=C(O)CC(S)(CC(=O)O)C(=O)O | 295 | Not detectable | –
O=C1C[C@@](C(=O)O)([C@@H](Cl)C(=O)O)O1 | 340 | Not detectable | –
O=C(O)/C=C(/CC(=O)O)C(=O)O | > 1000 | Not detectable | –
O=C(O)C[C@@](O)(C(=O)O)[C@@H](Cl)C(=O)O | 29 | Not detectable | –
CSS[C@H](C(=O)O)[C@@](O)(CC(=O)O)C(=O)O | 34 | Not detectable | –
O=C(O)C[C@]1(C(=O)O)O[C@@H]1C(=O)O | 400 | Not detectable | –
O=C(O)C[C@]1(C(=O)O)O[C@H]1C(=O)O | 18 | Not detectable | –
O=C(O)C[C@@](O)(C(=O)O)[C@H](S)C(=O)O | 58 | Not detectable | –
